According to ChEMBL document CHEMBL3286234, “Synthesis, Characterization, and in Vitro Evaluation of a New TSPO-Selective Bifunctional Chelate Ligand” (ACS Med Chem Lett, 2014):
Activity calls are given as the source filed them. The rule behind the calls is not given here.

How the values were obtained:
C6 [1] = assay: Cell cycle arrest in rat C6 cells assessed as proportion of cells at G0/G1 phase at 0.3 uM after 72 hrs by propidium iodide staining based flow cytometry (reference value: 54.94%); format: functional
C6 [2] = assay: Cell cycle arrest in rat C6 cells at 10 uM after 24 hrs by propidium iodide staining based flow cytometry; format: functional
Method in brief: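 C6 glioma cells exposed to 10 μM for 24 h, then cell cycle histograms recorded by flow cytometry. Untreated cells served as control.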

A2780cisR [3] = assay: Resistance factor, ratio of IC50 for human A2780cisR cells to IC50 for cisplatin-sensitive human A2780 cells; format: functional
C6 [4] = assay: Cell cycle arrest in rat C6 cells assessed as proportion of cells at G2/M phase at 0.3 uM after 72 hrs by propidium iodide staining based flow cytometry (reference value: 28.02%); format: functional
C6 [5] = assay: Induction of mitochondrial and nuclear structure modification in rat C6 cells assessed as fragmented nuclei and mitochondria at 10 uM after 24 hrs by MitoTracker Red/DAPI staining based fluorescence microscopy; format: functional, cell-based
Method in brief: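 C6 glioma cells exposed at 10 μM for 24 h, then stained with MitoTracker Red for mitochondria and DAPI for nuclei. Morphology assessed with a digital imaging system. Untreated cells served as control.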

C6 [6] = assay: Cell cycle arrest in rat C6 cells assessed as proportion of cells at sub-G1 phase at 0.3 uM after 72 hrs by propidium iodide staining based flow cytometry (reference value: 5.89%); format: functional
C6 [7] = assay: Cell cycle arrest in rat C6 cells assessed as proportion of cells at S phase at 0.3 uM after 72 hrs by propidium iodide staining based flow cytometry (reference value: 11.15%); format: functional
[8] = Induction of single strand breaks in supercoiled pET plasmid DNA (unknown origin) at 0.5 to 10 uM pretreated for 2 hrs by agarose gel electrophoresis in presence of CuCl2 and GSH
Method in brief: (§1)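 Compound preincubated 2 h with CuCl2 (5 equiv) and GSH (50 equiv), then reacted with pET plasmid DNA for 1 h at 37 °C at 0.5, 1, 2 or 10 μM. Forms I, II and III resolved on 1% agarose gel stained with ethidium bromide. Controls were untreated DNA and CuCl2 plus GSH alone.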

[9] = Induction of double strand breaks in supercoiled pET plasmid DNA (unknown origin) at 0.5 to 10 uM pretreated for 2 hrs by agarose gel electrophoresis in presence of CuCl2 and GSH; method in brief: as §1
C6 [10] = assay: Antiproliferative activity in rat C6 cells assessed as proportion of cells with depolarized mitochondrial membrane potential at 10 uM after 24 hrs by JC-1 staining based flow cytometry (reference value: 0.21%); format: functional
C6 [11] = assay: Cytotoxicity against rat C6 cells overexpressing TSPO assessed as inhibition of cell viability after 72 hrs by MTT assay; format: functional, cell-based; conditions: C6, 72 h
Method in brief: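 Cells exposed to drug over 0.05 to 100 μM at 37 °C for 72 h; IC50 reported.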

A2780 = assay: Cytotoxicity against cisplatin-sensitive human A2780 cells assessed as inhibition of cell viability after 72 hrs by MTT assay; format: functional, cell-based; conditions: A2780, 72 h
Method in brief: (§2)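 Cells treated across 0.05 to 100 μM and incubated 72 h at 37 °C; IC50 in μM.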

Translocator protein = Translocator protein (Rattus norvegicus, UniProt P16257); assay: Displacement of [3H]PK11195 from TSPO in rat C6 cell membrane after 90 mins by radioligand binding assay; format: cell membranes
Method in brief: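 Affinity for TSPO was measured on membrane extracts of C6 glioma cells and reported as Ki (nM).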

A2780cisR [12] = assay: Cytotoxicity against human A2780cisR cells assessed as inhibition of cell viability after 72 hrs by MTT assay; format: functional, cell-based; method in brief: as §2
[13] = Induction of double strand breaks in supercoiled pET plasmid DNA (unknown origin) at 10 uM pretreated for 2 hrs by agarose gel electrophoresis in absence of CuCl2
Method in brief: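 Compound at 10 μM, without CuCl2, incubated with pET plasmid DNA. Supercoiled, open circular and linear forms resolved on 1% agarose gel stained with ethidium bromide.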

[14] = Induction of double strand breaks in supercoiled pET plasmid DNA (unknown origin) at 10 uM pretreated for 2 hrs by agarose gel electrophoresis in presence of CuCl2 and GSH
Method in brief: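 Ligand (0.5, 1, 2 or 10 μM) preincubated 2 h with CuCl2 (5 equiv) and GSH (50 equiv), then reacted with pET plasmid for 1 h at 37 °C. Products separated on 1% agarose gel stained with ethidium bromide and scored as supercoiled (I), open circular (II) and linear (III) forms.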

Translocator protein, sequence (P16257 whole entry, looked up): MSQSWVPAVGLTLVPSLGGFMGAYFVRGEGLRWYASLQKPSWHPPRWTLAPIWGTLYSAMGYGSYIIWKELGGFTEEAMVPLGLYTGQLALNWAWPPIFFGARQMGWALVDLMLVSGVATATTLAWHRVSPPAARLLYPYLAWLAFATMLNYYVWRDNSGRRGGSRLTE

Activity [8]	Activity [9]	Activity [13]	Compound	Activity (C6 [1])	Activity (C6 [2])	Ratio IC50 (A2780cisR [3])	Activity (C6 [4])	Activity (C6 [5])	Activity (C6 [6])	Activity (C6 [7])	Activity (C6 [10])	IC50 (C6 [11])	IC50 (A2780)	Ki (Translocator protein)	IC50 (A2780cisR [12])	Activity [14]
inactive	Active	inactive	CCCN(CCC)C(=O)Cc1c(-c2ccc(Cl)cc2)nc2c(NC(=O)CN(Cc3ccccn3)Cc3ccccn3)cccn12	49.07%	inactive	1.02	28.69%	Active	9.06%	13.18%	2.47%	0.27 µM	9.02 µM	0.239 µM	9.21 µM	–
–	–	–	CCCN(CCC)C(=O)Cc1c(-c2ccc(Cl)cc2)nc2c(N)cccn12	–	–	–	–	–	–	–	–	19.7 µM	–	0.0016 µM	–	inactive
